Laboratory results from ChEMBL document CHEMBL4138113, “Novel propanamides as fatty acid amide hydrolase inhibitors” (Eur J Med Chem, 2017).
Active and inactive are the calls of the source.

Legend:
[1] = biological target: T1, Fatty-acid amide hydrolase 1 (Mus musculus, UniProt O08914); assay: Mixed-type inhibition of B6CBAF1/J mouse brain FAAH using [3H]AEA as substrate after 10 mins by Dixon plot analysis
T1 sequence (O08914 whole entry): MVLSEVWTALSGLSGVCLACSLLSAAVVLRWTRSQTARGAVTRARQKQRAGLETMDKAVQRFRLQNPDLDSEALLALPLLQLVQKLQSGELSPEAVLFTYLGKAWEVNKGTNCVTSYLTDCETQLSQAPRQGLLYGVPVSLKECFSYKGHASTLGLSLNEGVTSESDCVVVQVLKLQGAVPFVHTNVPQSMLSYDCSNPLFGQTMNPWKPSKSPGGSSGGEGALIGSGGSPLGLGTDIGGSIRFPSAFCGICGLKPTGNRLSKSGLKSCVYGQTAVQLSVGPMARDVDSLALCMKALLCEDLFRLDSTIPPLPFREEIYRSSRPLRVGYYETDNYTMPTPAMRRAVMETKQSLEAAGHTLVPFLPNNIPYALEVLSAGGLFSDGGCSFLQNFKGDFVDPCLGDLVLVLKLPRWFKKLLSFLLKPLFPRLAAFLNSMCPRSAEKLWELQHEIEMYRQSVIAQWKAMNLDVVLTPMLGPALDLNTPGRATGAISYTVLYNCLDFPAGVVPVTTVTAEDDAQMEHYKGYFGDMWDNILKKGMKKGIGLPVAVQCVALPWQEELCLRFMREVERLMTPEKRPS
Summary of the method: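 Kinetic study in brain homogenate from male B6CBAF1/J mice (0.3 µg protein per assay). [3H]AEA hydrolysis ran for 10 min at 37 °C in Tris-EDTA buffer, pH 7.4, with the AEA:fatty acid-free BSA ratio held at 1:~4.5. Products were separated on charcoal and counted by scintillation. Competitive, mixed-type and non-competitive fits were compared by Akaike's criterion.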

[2] = biological target: T2, Prostaglandin G/H synthase 2 (Homo sapiens) (UniProt P35354); assay: Inhibition of recombinant human COX2 using arachidonic acid/2-AG as substrate after 5 mins
T2 sequence (whole entry): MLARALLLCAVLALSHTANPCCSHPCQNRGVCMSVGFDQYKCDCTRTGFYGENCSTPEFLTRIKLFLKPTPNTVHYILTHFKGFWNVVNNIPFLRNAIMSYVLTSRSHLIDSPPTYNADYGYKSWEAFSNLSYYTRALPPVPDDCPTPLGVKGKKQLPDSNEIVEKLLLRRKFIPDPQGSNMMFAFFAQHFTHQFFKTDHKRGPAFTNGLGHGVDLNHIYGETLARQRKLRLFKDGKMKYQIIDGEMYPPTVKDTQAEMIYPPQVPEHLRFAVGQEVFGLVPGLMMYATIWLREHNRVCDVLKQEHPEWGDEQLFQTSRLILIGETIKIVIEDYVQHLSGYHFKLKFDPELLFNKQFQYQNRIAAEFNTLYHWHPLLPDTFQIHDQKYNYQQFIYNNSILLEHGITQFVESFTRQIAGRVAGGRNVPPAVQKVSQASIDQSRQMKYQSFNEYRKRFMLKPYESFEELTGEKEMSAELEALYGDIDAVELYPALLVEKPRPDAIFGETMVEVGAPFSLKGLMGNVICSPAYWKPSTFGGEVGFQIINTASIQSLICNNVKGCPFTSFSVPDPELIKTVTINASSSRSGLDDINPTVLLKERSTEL
Summary of the method: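 Oxygen-electrode assay at room temperature in 0.1 M Tris-HCl, pH 7.4, with 1 µM haematin, 2 mM phenol, 5 mM EDTA and 10 µM (final) arachidonic acid or 2-AG. Compound in EtOH was added and a 5 min baseline recorded. The reaction was started with ovine COX-1 or human recombinant COX-2 (200 U), and oxygen consumption was read in 10 s blocks. Means ± SEM, n = 3-4.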

[3] = biological target: T3, Fatty-acid amide hydrolase 1 (Rattus norvegicus) (UniProt P97612); assay: Inhibition of rat brain FAAH at 0.3 to 100 uM using [3H]AEA as substrate after 10 mins by liquid scintillation counting analysis relative to control
T3 sequence (whole entry): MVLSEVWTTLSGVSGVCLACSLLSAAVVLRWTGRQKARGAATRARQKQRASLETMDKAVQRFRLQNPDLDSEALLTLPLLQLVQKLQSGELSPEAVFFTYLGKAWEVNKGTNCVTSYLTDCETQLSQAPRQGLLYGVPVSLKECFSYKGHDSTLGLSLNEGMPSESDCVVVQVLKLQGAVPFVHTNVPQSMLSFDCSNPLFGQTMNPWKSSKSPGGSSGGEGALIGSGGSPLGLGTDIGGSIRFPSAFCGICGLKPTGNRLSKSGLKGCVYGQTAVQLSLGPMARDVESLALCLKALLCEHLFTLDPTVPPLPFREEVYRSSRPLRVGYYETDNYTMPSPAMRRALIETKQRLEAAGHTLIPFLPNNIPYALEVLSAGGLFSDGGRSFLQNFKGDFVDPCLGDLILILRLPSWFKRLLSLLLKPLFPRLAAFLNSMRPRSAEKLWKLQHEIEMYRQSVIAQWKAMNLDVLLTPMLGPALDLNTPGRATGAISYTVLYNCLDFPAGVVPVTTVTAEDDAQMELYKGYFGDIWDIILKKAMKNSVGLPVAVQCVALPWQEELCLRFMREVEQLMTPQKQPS
Summary of the method: (§1)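 Rat (Wistar or Sprague-Dawley) brain homogenate without cerebella, washed and pre-incubated 15 min at 37 °C to clear endogenous substrate. Compound (in ethanol or DMSO) was mixed with 1 µg protein on ice in 10 mM Tris-HCl, 1 mM EDTA, pH 7.4. Reaction used 0.5 µM [3H]AEA with fatty acid-free BSA for 10 min at 37 °C. It was stopped with charcoal/HCl, and supernatant tritium was counted. ≥5 half-log concentrations, ≥3 experiments; maximum inhibition = 100 − fitted bottom.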

[4] = biological target: Fatty-acid amide hydrolase 1 (Homo sapiens, UniProt O00519, T488A); assay: Inhibition of FAAH T488A mutant (unknown origin) expressed in human HeLa cells using [3H]AEA as substrate after 2 hrs by liquid scintillation counting analysis; type: cell-based
[5] = biological target: T4, Fatty-acid amide hydrolase 1 (Rattus norvegicus, UniProt P97612); assay: Inhibition of rat brain FAAH using [3H]AEA as substrate after 10 mins by liquid scintillation counting analysis; summary of the method: as §1
T4 sequence (P97612 whole entry): T3 sequence (whole entry)

Fatty-acid amide hydrolase 1 (Homo sapiens, UniProt O00519, T488A), sequence (O00519 whole entry T488A): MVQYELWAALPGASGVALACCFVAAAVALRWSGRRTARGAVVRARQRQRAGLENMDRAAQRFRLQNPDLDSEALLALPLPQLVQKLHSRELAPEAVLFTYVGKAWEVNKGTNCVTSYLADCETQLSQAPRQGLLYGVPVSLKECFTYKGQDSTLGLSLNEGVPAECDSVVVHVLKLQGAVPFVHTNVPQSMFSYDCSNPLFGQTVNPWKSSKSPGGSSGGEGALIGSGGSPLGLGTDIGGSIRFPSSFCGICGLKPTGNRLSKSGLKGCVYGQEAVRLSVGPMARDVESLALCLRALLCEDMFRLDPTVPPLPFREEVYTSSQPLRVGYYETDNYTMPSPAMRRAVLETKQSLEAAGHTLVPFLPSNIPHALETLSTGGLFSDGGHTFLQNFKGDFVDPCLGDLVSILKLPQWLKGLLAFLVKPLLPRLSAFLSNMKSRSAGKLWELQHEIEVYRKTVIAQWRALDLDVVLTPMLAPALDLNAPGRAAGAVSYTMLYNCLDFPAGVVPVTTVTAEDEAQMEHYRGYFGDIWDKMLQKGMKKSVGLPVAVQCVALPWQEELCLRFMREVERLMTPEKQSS

Ki [1] [µM] | inhibition [2] | Imax [3] [%] | IC50 [4] [µM] | IC50 ([5]; read-out: IC50) [nM] | IC50 ([5]; read-out: pIC50 (converted)) [nM] | Compound
6.3 | inactive | 100 | 1.9 to 9.4 | 590 | 589 | Cc1cccnc1NC(=O)C(C)c1ccc(Nc2ccnc(C(F)(F)F)c2)cc1 (stereo unspecified)
3 | inactive | 100 |  | 58 | 57.5 | CC(C(=O)Nc1ncccc1Cl)c1ccc(Nc2ccnc(C(F)(F)F)c2)cc1 (stereo unspecified)
